Measurements of several laboratories.
Each line is one published result; the experiments were not run side by side.
Target: Cyclin-G-associated kinase (GAK, Homo sapiens, UniProt O14976)
One construct used (O14976 1-1311): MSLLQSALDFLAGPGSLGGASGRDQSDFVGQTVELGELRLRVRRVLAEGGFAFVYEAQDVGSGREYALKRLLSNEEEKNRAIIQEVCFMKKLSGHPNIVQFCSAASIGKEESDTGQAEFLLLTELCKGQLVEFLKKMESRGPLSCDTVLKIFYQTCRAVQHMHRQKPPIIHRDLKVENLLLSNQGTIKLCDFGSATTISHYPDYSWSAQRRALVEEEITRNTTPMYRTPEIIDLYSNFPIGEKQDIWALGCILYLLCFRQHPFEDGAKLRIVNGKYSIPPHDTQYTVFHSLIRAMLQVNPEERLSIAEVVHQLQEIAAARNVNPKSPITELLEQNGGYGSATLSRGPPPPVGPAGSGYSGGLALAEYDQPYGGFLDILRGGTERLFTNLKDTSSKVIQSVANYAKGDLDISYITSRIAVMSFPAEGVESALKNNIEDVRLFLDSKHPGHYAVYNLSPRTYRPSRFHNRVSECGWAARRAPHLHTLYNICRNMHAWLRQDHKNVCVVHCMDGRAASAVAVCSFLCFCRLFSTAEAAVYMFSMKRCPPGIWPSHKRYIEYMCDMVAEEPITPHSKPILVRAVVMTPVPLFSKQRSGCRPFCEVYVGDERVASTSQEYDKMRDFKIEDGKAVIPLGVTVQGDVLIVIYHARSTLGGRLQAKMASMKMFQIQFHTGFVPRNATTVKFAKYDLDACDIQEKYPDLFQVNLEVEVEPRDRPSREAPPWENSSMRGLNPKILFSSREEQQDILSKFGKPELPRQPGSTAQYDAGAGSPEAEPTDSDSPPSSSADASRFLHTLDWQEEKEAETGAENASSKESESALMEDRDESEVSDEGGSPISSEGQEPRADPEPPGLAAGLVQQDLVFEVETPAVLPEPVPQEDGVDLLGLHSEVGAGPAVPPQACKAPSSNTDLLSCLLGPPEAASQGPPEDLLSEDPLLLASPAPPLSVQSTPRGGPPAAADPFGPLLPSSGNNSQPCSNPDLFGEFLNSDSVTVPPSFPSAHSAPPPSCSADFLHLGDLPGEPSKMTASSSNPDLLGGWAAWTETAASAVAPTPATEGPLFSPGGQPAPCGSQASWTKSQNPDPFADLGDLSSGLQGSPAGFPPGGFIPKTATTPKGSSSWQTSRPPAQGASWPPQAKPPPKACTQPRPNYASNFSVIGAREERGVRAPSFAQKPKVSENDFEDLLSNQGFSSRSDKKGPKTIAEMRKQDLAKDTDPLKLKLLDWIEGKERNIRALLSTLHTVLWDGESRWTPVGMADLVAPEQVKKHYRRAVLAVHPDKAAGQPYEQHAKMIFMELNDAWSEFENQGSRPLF

| SMILES | assay | conditions | measurement | value |
| --- | --- | --- | --- | --- |
| CC(C)S(=O)(=O)c1ccc2nccc(Nc3ccc4sc(C5CCCC5)nc4c3)c2c1 | enzyme activity, inhibitor | 1 µM | activity vs control | 101% |
| Cc1cc(O)c(-c2ccc([C@@H](C)CN(C)C)cc2)c2c1[nH]c(=O)c1sccc12 | enzyme activity, inhibitor | 0.1 µM | inhibition | 0.133% |
| CN1CCN(C(=O)c2ccc(NC(=O)Nc3ccc(N(C)c4ccnc(Nc5ccc(CS(C)(=O)=O)cc5)n4)cc3)cc2)CC1 | binding, competition with immobilised ligand | 1 µM | remaining binding | 18% |
| C1=C/COCc2cc(ccc2OCCN2CCCC2)Nc2nccc(n2)-c2cccc(c2)COC/1 | binding | 0.1 µM | remaining binding | 31% |
| CCCCC(=O)Nc1ccc(-c2ccc3ncn(CCC)c(=O)c3c2)cn1 | binding, competition with immobilised ligand | 0.5 µM | remaining binding | 100% |
| C=CC(=O)N1CCC([C@@H]2CCNc3c(C(N)=O)c(-c4ccc(Oc5ccccc5)cc4)nn32)CC1 | enzyme activity, inhibitor | 1 µM | inhibition | 20% |
| C#Cc1cc(-c2cc(Nc3nc(N[C@@H](C)c4ccc(F)cn4)ncc3Cl)n[nH]2)ccc1C=O | enzyme activity, inhibitor | 0.2 µM | inhibition | 18.7% |
| Cc1ccc(NC(=O)c2ccnc(C(F)(F)F)c2)cc1-c1cc(OCCO)nc(N2CCOCC2)c1 | binding, competition with immobilised ligand | 1 µM | remaining binding | 95% |
| CO[C@@H]1[C@H](N(C)C(=O)c2ccccc2)C[C@H]2O[C@]1(C)n1c3ccccc3c3c4c(c5c6ccccc6n2c5c31)C(=O)NC4 | enzyme activity, inhibitor | 1 µM | inhibition | 74% |
